Data as given in ChEMBL document CHEMBL4145466, “Design, synthesis, and biological evaluation of novel combretastatin A-4 thio derivatives as microtubule targeting agents” (Eur J Med Chem, 2018).
Active and inactive are the calls of the source. The rule behind the calls is not given here.

Columns and labels:
SK-OV-3 [1] = test: Induction of apoptosis in human SKOV3 cells assessed as increase in histone-associated DNA fragments in oligonucleosomes after 24 hrs by ELISA; type: functional, cell-based
Summary of the method: (§1)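 Cells (2 × 10^4) were incubated for 24 h at 0.1, 0.5 or 1 µM, lysed and centrifuged. Supernatants went onto a streptavidin plate with anti-histone-biotin and anti-DNA-peroxidase for 2 h, followed by ABTS for 30 min and a reading at 405 nm. Nucleosome content was expressed as an enrichment factor, as mean ± SD of three experiments.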

MDA-MB-231 [2] = test: Induction of apoptosis in human MDA-MB-231 cells assessed as increase in histone-associated DNA fragments in oligonucleosomes after 24 hrs by ELISA; type: functional, cell-based; summary of the method: as §1
HeLa [3] = test: Induction of apoptosis in human HeLa cells assessed as increase in histone-associated DNA fragments in mononucleosomes after 24 hrs by ELISA; type: functional, cell-based; summary of the method: as §1
HaCaT [4] = test: Induction of apoptosis in human HaCaT cells assessed as increase in histone-associated DNA fragments in oligonucleosomes after 24 hrs by ELISA; type: cell-based; summary of the method: as §1
HaCaT [5] = test: Cell cycle arrest in human HaCaT cells assessed as accumulation of cells at G2/M phase at 0.1 to 1 uM after 24 hrs by propidium iodide staining-based FACS analysis
Summary of the method: (§2)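 Cells were seeded at 5 × 10^5 per well in DMEM with 10% FBS and left overnight, then exposed to 0.1, 0.5 or 1 µM for 24 h. DMSO served as the negative control and 50 nM camptothecin as the positive control. Cells were trypsinized, fixed in 70% ethanol for 30 min at 4 °C, stained with 50 µg/mL PI plus 100 µg/mL RNase A for 30 min in the dark, and analysed by flow cytometry. Results are mean ± SD of three experiments, compared by ANOVA with Dunnett's test.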

MCF7 [6] = test: Cell cycle arrest in human MCF7 cells assessed as accumulation of cells at G2/M phase at 0.1 to 1 uM after 24 hrs by propidium iodide staining-based FACS analysis; type: functional; summary of the method: as §2
MCF7 [7] = test: Induction of apoptosis in human MCF7 cells assessed as increase in histone-associated DNA fragments in oligonucleosomes after 24 hrs by ELISA; type: functional, cell-based; summary of the method: as §1
Tubulin (Homo sapiens) [8] = target: T1, Tubulin (Homo sapiens) (UniProt P68371+Q9H4B7+P0DPH7+P68366+Q13509+Q71U36+P04350+Q3ZCM7+P07437+P68363+Q9BQE3+Q6PEY2+Q13885+Q9BVA1+Q9BUF5); test: Inhibition of tubulin polymerization in human MCF7 cells assessed as micronuclei formation at 1 uM after 24 hrs by ELISA; type: cell-based
SK-OV-3 [9] = test: Cytotoxicity against human SKOV3 cells after 48 hrs by MTT assay; type: functional, cell-based; conditions: SK-OV-3, 48 h
Summary of the method: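 Cells in DMEM with 10% FBS were plated at 2 × 10^4 per well and left overnight, then treated for 48 h at 0.6–20 µM (six concentrations) from 10 mM DMSO stocks. MTT was added for 2 h, and formazan was dissolved in DMSO and read at 570 nm. Viability was expressed as % of control, with IC50 taken from dose-response curves. Results are mean ± SD of three independent experiments.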

Tubulin (Homo sapiens) [10] = target: T1, Tubulin (Homo sapiens); test: Inhibition of tubulin polymerization in human HeLa cells assessed as perturbation in cytoskeleton structure at 1 uM after 24 hrs by ELISA; type: cell-based
MDA-MB-231 [11] = test: Cell cycle arrest in human MDA-MB-231 cells assessed as accumulation of cells at G2/M phase at 0.1 to 1 uM after 24 hrs by propidium iodide staining-based FACS analysis; type: functional; summary of the method: as §2
Tubulin (Homo sapiens) [12] = target: T1, Tubulin (Homo sapiens); test: Inhibition of tubulin polymerization in human MDA-MB-231 cells assessed as perturbation in cytoskeleton structure at 1 uM after 24 hrs by ELISA; type: cell-based
Tubulin (Homo sapiens) [13] = target: T1, Tubulin (Homo sapiens); test: Inhibition of tubulin polymerization in human HeLa cells assessed as perturbation in cytoskeleton structure at 1 uM after 24 hrs by Hoechst 33258/FITC staining-based flow cytometric analysis; type: cell-based
Tubulin (Homo sapiens) [14] = target: T1, Tubulin (Homo sapiens); test: Inhibition of tubulin polymerization in human MCF7 cells assessed as perturbation in cytoskeleton structure at 1 uM after 24 hrs by ELISA; type: cell-based
Tubulin (Homo sapiens) [15] = target: T1, Tubulin (Homo sapiens); test: Inhibition of tubulin polymerization in human MDA-MB-231 cells assessed as chromatin condensation at 1 uM after 24 hrs by Hoechst 33258 staining-based fluorescence microscopic analysis; type: cell-based
Summary of the method: (§3)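 Cells seeded at 12.5 × 10^4 per well and exposed to 1 µM compound for 24 h. Nuclei were stained with Hoechst 33258 (10 µg/mL, 30 min, 37 °C), then fixed in 4% formaldehyde/PBS (15 min, RT). Cells were permeabilized with 1% Triton X-100, blocked with 2% BSA/PBS for 1 h, and incubated with anti-α-tubulin-FITC (1:50) overnight at 4 °C. Imaged by fluorescence microscopy.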

Tubulin (Homo sapiens) [16] = target: T1, Tubulin (Homo sapiens); test: Inhibition of tubulin polymerization in human A431 cells assessed as micronuclei formation at 1 uM after 24 hrs by ELISA; type: cell-based
HeLa [17] = test: Induction of apoptosis in human HeLa cells assessed as increase in histone-associated DNA fragments in oligonucleosomes after 24 hrs by ELISA; type: functional, cell-based; summary of the method: as §1
A-431 [18] = test: Induction of apoptosis in human A431 cells assessed as increase in histone-associated DNA fragments in mononucleosomes after 24 hrs by ELISA; type: functional, cell-based; summary of the method: as §1
HaCaT [19] = test: Induction of apoptosis in human HaCaT cells after 24 hrs by FITC Annexin V/propidium iodide staining-based FACScan flow cytometric analysis; type: cell-based
Summary of the method: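 After 24 h of compound exposure, 1 × 10^6 cells were labelled with annexin V-FITC and PI for 15 min at 25 °C in the dark. They were read on a FACScan with 488 nm excitation, detecting FITC at 525 nm and PI at 620 nm. Results are mean ± SD of three independent experiments, with Dunnett's test against control.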

Tubulin (Homo sapiens) [20] = target: T1, Tubulin (Homo sapiens); test: Inhibition of tubulin polymerization in human SKOV3 cells assessed as micronuclei formation at 1 uM after 24 hrs by Hoechst 33258/FITC staining-based flow cytometric analysis; type: cell-based; summary of the method: as §3
HeLa [21] = test: Cell cycle arrest in human HeLa cells assessed as accumulation of cells at G2/M phase at 0.1 to 1 uM after 24 hrs by propidium iodide staining-based FACS analysis; type: functional; summary of the method: as §2
MDA-MB-231 [22] = test: Induction of apoptosis in human MDA-MB-231 cells assessed as increase in histone-associated DNA fragments in mononucleosomes at 0.1 uM after 24 hrs by ELISA; type: functional, cell-based; summary of the method: as §1
A-431 [23] = test: Induction of apoptosis in human A431 cells assessed as increase in histone-associated DNA fragments in oligonucleosomes at 0.1 uM after 24 hrs by ELISA; type: functional, cell-based; summary of the method: as §1
SK-OV-3 [24] = test: Induction of apoptosis in human SKOV3 cells assessed as increase in histone-associated DNA fragments in mononucleosomes at 0.1 uM after 24 hrs by ELISA; type: functional, cell-based; summary of the method: as §1
HeLa [25] = test: Induction of apoptosis in human HeLa cells assessed as increase in histone-associated DNA fragments in oligonucleosomes at 0.1 uM after 24 hrs by ELISA; type: functional, cell-based; summary of the method: as §1
SK-OV-3 [26] = test: Induction of apoptosis in human SKOV3 cells assessed as increase in histone-associated DNA fragments in oligonucleosomes at 0.1 uM after 24 hrs by ELISA; type: functional, cell-based; summary of the method: as §1
HeLa [27] = test: Induction of apoptosis in human HeLa cells assessed as increase in histone-associated DNA fragments in mononucleosomes at 0.1 uM after 24 hrs by ELISA; type: functional, cell-based; summary of the method: as §1

Structure (SMILES): COc1ccc(-c2ocnc2-c2cc(Br)c(OC)c(OC)c2)cc1SC
- Activity (SK-OV-3 [1]): Dose-dependent effect
- Activity (MDA-MB-231 [2]): Dose-dependent effect
- Activity (HeLa [3]): Dose-dependent effect
- Activity (HaCaT [4]): Dose-dependent effect
- Activity (HaCaT [5]): Toxic
- Activity (MCF7 [6]): Active
- Activity (MCF7 [7]): Dose-dependent effect
- inhibition (Tubulin (Homo sapiens) [8]): Active
- IC50 (SK-OV-3 [9]): 1160 nM
- inhibition (Tubulin (Homo sapiens) [10]): Active
- Activity (MDA-MB-231 [11]): Active
- inhibition (Tubulin (Homo sapiens) [12]): Active
- inhibition (Tubulin (Homo sapiens) [13]): Active
- inhibition (Tubulin (Homo sapiens) [14]): Active
- inhibition (Tubulin (Homo sapiens) [15]): Active
- inhibition (Tubulin (Homo sapiens) [16]): Active
- Activity (HeLa [17]): Dose-dependent effect
- Activity (A-431 [18]): Dose-dependent effect
- Activity (HaCaT [19]): Dose-dependent effect
- inhibition (Tubulin (Homo sapiens) [20]): Active
- Activity (HeLa [21]): Dose-dependent effect

Structure (SMILES): COc1ccc(-c2ocnc2-c2cc(OC)c(SC)c(OC)c2)cc1O
- Activity (MDA-MB-231 [22]): Active
- Activity (HaCaT [5]): Toxic
- Activity (MCF7 [6]): Active
- inhibition (Tubulin (Homo sapiens) [8]): Active
- IC50 (SK-OV-3 [9]): 250 nM
- inhibition (Tubulin (Homo sapiens) [10]): Active
- Activity (A-431 [23]): Active
- Activity (MDA-MB-231 [11]): Active
- Activity (SK-OV-3 [24]): Active
- inhibition (Tubulin (Homo sapiens) [12]): Active
- inhibition (Tubulin (Homo sapiens) [13]): Active
- Activity (HeLa [25]): Active
- inhibition (Tubulin (Homo sapiens) [14]): Active
- inhibition (Tubulin (Homo sapiens) [16]): Active
- Activity (HaCaT [19]): Dose-dependent effect
- inhibition (Tubulin (Homo sapiens) [20]): Active
- Activity (SK-OV-3 [26]): Active
- Activity (HeLa [27]): Active
